Laboratory results published in article PMC2913441 (Chemical biology & drug design, 2010).

Assays:
Assay type in all cases: binding
Mdm2 [1] = molecular target: T1, Mdm2 (Homo sapiens, UniProt Q00987); assay: Interaction with Mdm2; conditions: result in words; assay not stated
Target sequence in this assay (Q00987 whole entry): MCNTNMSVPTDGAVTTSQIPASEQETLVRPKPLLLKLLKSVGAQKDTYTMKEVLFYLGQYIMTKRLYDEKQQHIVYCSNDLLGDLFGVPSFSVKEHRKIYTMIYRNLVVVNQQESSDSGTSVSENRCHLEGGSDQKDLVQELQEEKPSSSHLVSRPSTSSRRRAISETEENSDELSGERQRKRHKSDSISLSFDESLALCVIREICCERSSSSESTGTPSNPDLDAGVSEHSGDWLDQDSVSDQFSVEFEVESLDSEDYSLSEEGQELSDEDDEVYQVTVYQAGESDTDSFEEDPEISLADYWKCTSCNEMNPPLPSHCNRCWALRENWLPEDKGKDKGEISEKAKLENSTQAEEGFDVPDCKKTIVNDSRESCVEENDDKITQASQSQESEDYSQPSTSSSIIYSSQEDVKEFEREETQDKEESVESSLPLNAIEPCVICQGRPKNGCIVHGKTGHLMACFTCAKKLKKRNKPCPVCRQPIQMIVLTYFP

Mdm2/p53 complex = Mdm2/p53 complex (Homo sapiens, UniProt Q00987); assay: NMR-based antagonist induced dissociation assay; conditions: read-out: dissociation constant (Kd) of the compound-Mdm2 interaction; AIDA-NMR; 14 μM Mdm2/p53 complex mixed with compound in 1:1 molar ratio
Mdm2/p53 complex, sequence (Q00987 1-118, one chain of several): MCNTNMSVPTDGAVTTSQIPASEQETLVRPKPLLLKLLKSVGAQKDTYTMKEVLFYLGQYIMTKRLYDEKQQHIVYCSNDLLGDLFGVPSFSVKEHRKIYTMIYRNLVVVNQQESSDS
Method in brief: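 Variant of antagonist-induced dissociation NMR (SEI-AIDA). The preformed Mdm2/p53 complex (14 μM) is mixed with the test compound at a 1:1 molar ratio. The amount of p53 released from the complex is estimated from the 1D spectrum. The Kd of the Mdm2–compound interaction is then calculated from the released fraction.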

Mdm2 [2] = molecular target: T1, Mdm2; assay: Fluorescence polarization; conditions: read-out: inhibition constant (Ki) of Mdm2; FP assay, competition with p53-like peptide
Method in brief: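 Competitive fluorescence polarization assay: a fluorescent p53-like peptide is bound to recombinant Mdm2 and displaced by the test compound across a range of concentrations, giving dose–response curves. The binding constant and inhibition curves were fitted to derive Ki.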
Target sequence in this assay (Q00987 1-118): as the sequence (Q00987 1-118, one chain of several) above

| SMILES | interaction with Mdm2 (Mdm2 [1]) | Kd (Mdm2/p53 complex) | Ki (Mdm2 [2]) |
| --- | --- | --- | --- |
| Cc1cc(C)c(NC(=O)C2C(=O)Nc3sc4c(c3C(=O)N2Cc2ccc(Cl)cc2)CCCC4)c(C)c1 (centres unmarked) [5a-6, 3,4,6,7,8,9-Hexahydro-3-(N-mesityl)-carboxamide-4-(4-chlorobenzyl)-1H-benzothieno-[2,3-e]-1,4-diazepine-2,5-dione] | weak interaction | – | – |
| O=C(NCc1ccccc1)C1C(=O)Nc2sc3c(c2C(=O)N1Cc1ccc(Cl)cc1)CCCC3 (centres unmarked) [5a-7, 3,4,6,7,8,9-Hexahydro-3-(N-benzyl)-carboxamide-4-(4-chlorobenzyl)-1H-benzothieno-[2,3-e]-1,4-diazepine-2,5-dione] | – | 30 ± 20 µM | 40 µM |
| O=C(NCc1ccc(Cl)c(Cl)c1)C1C(=O)Nc2sc3c(c2C(=O)N1Cc1ccc(Cl)cc1)CCCC3 (centres unmarked) [5a-8, 3,4,6,7,8,9-Hexahydro-3-(N-3,4-dichlorobenzyl)-carboxamide-4-(4-chlorobenzyl)-1H-benzothieno-[2,3-e]-1,4-diazepine-2,5-dione] | – | 10 ± 6 µM | 45 µM |
